Experiments:
[1] = target: T1, CeDcpS (Caenorhabditis elegans, UniProt G5EFS4); conditions: pH 7.6, 20°C; cited from earlier work
T1 sequence (G5EFS4 1-311): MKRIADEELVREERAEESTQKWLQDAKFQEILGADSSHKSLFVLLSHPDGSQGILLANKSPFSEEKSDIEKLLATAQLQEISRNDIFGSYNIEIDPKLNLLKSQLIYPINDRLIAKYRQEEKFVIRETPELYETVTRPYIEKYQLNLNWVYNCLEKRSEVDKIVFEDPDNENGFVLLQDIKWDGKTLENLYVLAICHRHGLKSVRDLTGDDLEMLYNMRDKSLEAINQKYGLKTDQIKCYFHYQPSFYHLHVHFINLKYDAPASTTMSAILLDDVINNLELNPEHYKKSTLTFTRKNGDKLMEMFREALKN

[2] = target: T2, hDcpS (Homo sapiens, UniProt Q96C86); conditions: pH 7.6, 20°C; cited from earlier work
T2 sequence (Q96C86 1-337): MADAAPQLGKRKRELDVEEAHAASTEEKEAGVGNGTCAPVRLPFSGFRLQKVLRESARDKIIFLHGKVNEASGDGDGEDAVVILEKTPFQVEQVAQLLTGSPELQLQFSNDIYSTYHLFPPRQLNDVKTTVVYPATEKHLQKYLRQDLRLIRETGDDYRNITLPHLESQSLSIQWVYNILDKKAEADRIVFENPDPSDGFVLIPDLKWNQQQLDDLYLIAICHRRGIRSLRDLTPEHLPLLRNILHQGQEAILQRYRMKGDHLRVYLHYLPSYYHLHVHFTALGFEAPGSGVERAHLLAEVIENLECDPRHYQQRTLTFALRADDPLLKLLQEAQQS

[3] = target: mouse eIF4E(28–217) (Mus musculus, UniProt P63073); conditions: 50 mM HEPES/KOH (pH 7.2), 100 mM KCl, 20°C; cited from earlier work
Sequence of mouse eIF4E(28–217) (P63073 28-217): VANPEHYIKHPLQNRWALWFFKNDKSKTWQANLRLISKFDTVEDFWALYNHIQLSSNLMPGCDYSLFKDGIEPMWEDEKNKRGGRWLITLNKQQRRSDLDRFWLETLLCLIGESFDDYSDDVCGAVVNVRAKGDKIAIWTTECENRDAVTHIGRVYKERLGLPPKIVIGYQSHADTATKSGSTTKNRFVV

[4] = Stacking measurements; assay type: physicochemical; conditions: 0.1 M phosphate buffer, pH 5.2, 20°C; from fluorescence intensity of 7-methylguanosine; mean ± SD
Summary of the method: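 Dinucleotide fluorescence intensity compared with m⁷GMP (7-methylguanosine fluorophore) in phosphate buffer, pH 5.2, at 20 °C. Stacked fraction calculated as (F_m7GMP − F_cap)/F_m7GMP, since stacking partially quenches 7-methylguanosine fluorescence. Values given as mean ± SD.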

[5] = tested on: human immature dendritic cells (hiDCs); assay: Luciferase expression from 5′-capped mRNAs in dendritic cells; assay type: cell-based; conditions: luciferase mRNA capped with the analog, electroporated into hiDCs
Summary of the method: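 Luciferase mRNA made by T7 in vitro transcription with the cap dinucleotide added co-transcriptionally; plasmid DNA digested and RNA purified. Capped mRNA electroporated into human immature dendritic cells. Luciferase activity read at 2, 4, 8, 24, 48 and 72 h, in duplicate, and normalised to cell number. Time of maximal expression derived by spline interpolation of the time course.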

[6] = target: T2, hDcpS; assay: HPLC-based assay of DcpS-mediated hydrolysis, Assay 2; assay type: biochemical; conditions: DcpS 200 nM, cap analog 15 μM, pH 7.6, 20 °C
[7] = target: T1, CeDcpS; assay: HPLC-based assay of DcpS-mediated hydrolysis, Assay 2; assay type: biochemical; conditions: DcpS 200 nM, cap analog 15 μM, pH 7.6, 20 °C
Summary of the method: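 Substrate at 15 µM sits 10 min at 20°C in 50 mM Tris HCl, 200 mM KCl, 0.5 mM EDTA, 1 mM DTT (final pH 7.6) before enzyme is added to 0.2 μM. Aliquots are heat-stopped at 97°C for 2.5 min at 10 and 90 min. Analysis is RP HPLC (methanol 0–30% in 0.1 M KH₂PO₄), reading A260 and fluorescence (ex 280/em 337 nm). Output is x = % substrate hydrolysed, with the substrate peak multiplied by 1.1. CeDcpS was E. coli-expressed and Ni-NTA-purified.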

C[n+]1cn([C@@H]2O[C@H](COP(=O)(O)OP(=O)(O)O)[C@@H](O)[C@H]2O)c2nc(N)[nH]c(=O)c21 [m^7GDP, 7-methylguanosine diphosphate]
KAS for CeDcpS [1]: 97 ± 12^c μM^−1 | KAS for hDcpS [2]: 114 ± 8^b μM^−1

C[n+]1cn([C@@H]2O[C@H](COP(=O)(O)CP(=O)(O)OP(=O)(O)OC[C@H]3O[C@@H](n4cnc5c(=O)[nH]c(N)nc54)[C@H](O)[C@@H]3O)[C@@H](O)[C@H]2O)c2nc(N)[nH]c(=O)c21 [m^7GpCH2ppG]
KAS for CeDcpS [1]: 8.6 ± 0.4^c μM^−1 | KAS for hDcpS [2]: 234 ± 14^e μM^−1

C[n+]1cn(C2OC(COP(=O)(O)OP(O)(=S)OP(=O)(O)OCC3OC(n4cnc5c(=O)[nH]c(N)nc54)C(O)C3O)C(O)C2O)c2nc(N)[nH]c(=O)c21 (centres unmarked) [m^7GppSpG D2]
KAS (equilibrium association constant) for eIF4E [3]: 23.0 ± 0.4 µM⁻¹ | % of stacked conformation [4]: 60.8 ± 0.2%

CO[C@@H]1[C@H](O)[C@@H](COP(=O)(O)OP(=O)([O-])OP(=O)(O)OC[C@H]2O[C@@H](n3cnc4c(=O)[nH]c(N)nc43)[C@H](O)[C@@H]2O)O[C@H]1n1c[n+](C)c2c(O)nc(N)nc21 [m2^7,2′-OGpppG]
KAS (equilibrium association constant) for eIF4E [3]: 10.8 ± 0.3 µM⁻¹

CO[C@H]1[C@@H](O)[C@H]([n+]2cn(C)c3c(=O)[nH]c(N)nc32)O[C@@H]1COP(=O)([O-])OP(=O)(O)OP(=O)(O)OC[C@H]1O[C@@H](n2cnc3c(=O)[nH]c(N)nc32)[C@H](O)[C@@H]1O [m2^7,3′-OGpppG]
Time of max. (time point of maximal protein expression, functional RNA stability) [5]: 11.45 ± 0.07 h

C[n+]1cn([C@@H]2O[C@H](COP(=O)(O)OP(=O)(O)OP(=O)(O)OC[C@H]3O[C@@H](n4c[n+](C)c5c(=O)[nH]c(N)nc54)[C@H](O)[C@@H]3O)[C@@H](O)[C@H]2O)c2nc(N)[nH]c(=O)c21 [m^7Gpppm^7G]
KAS (equilibrium association constant) for eIF4E [3]: 5.0 ± 0.2 µM⁻¹

C[n+]1cn([C@@H]2O[C@H](COP(=O)(O)OP(O)(=S)OP(=O)(O)OC[C@H]3O[C@@H](n4cnc5c(=O)[nH]c(N)nc54)[C@H](O)[C@@H]3O)[C@@H](O)[C@H]2O)c2nc(N)[nH]c(=O)c21 (some centres unmarked) [m^7GppSpG D1]
KAS (equilibrium association constant) for eIF4E [3]: 45.0 ± 1.1 µM⁻¹ | Percent of cleavage, x (%) hDcpS 10 min ([6]; reaction time 10 min): 100% | Percent of cleavage, x (%) hDcpS 90 min ([6]; reaction time 90 min): 100% | Percent of cleavage, x (%) CeDcpS 10 min ([7]; reaction time 10 min): 100% | Percent of cleavage, x (%) CeDcpS 90 min ([7]; reaction time 90 min): 100% | % of stacked conformation [4]: 61.8 ± 0.7%

C[n+]1cn([C@@H]2O[C@H](COP(=O)([O-])NP(=O)(O)OP(=O)(O)OC[C@H]3O[C@@H](n4cnc5c(=O)[nH]c(N)nc54)[C@H](O)[C@@H]3O)[C@@H](O)[C@H]2O)c2nc(N)[nH]c(=O)c21.N.N [m^7GpNHppG]
KAS for CeDcpS [1]: 66 ± 9^c μM^−1 | KAS for hDcpS [2]: 218 ± 24^d μM^−1
